This note sets out measurements from PubChem BioAssay AID1424 (The Scripps Research Institute Molecular Screening Center, 2008).

In all, about 220,000 compounds went through this assay and about 390 (0.18%) were called active. The full list was thinned out, with actives kept by preference. Unmarked numbers belong to inactive results.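 Rule for the calls: active = activation above its plate's cutoff, the mean activation of test wells on that plate plus 3 SD (cut at about 19% in these data); inactive = the rest.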

The experiment has as its system transient receptor potential cation channel N1 (TRPN1/NompC), Danio rerio. Nature of the experiment: TRPN1 activation via calcium influx – cell-based, HEK293, calcium fluorescence, zebrafish, primary screen (AID 1424).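 Note: 0% = DMSO alone and 100% = 87 µM carbachol.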 The note with it: HEK293 zebrafish TRPN1-YFP, Fluo-8 calcium fluorescence; at 3 µM; stronger effect = higher value; 100% = response to 87 µM carbachol. The method, boiled down:
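Material – zebrafish TRPN1-YFP in HEK293 cells · Doses – 3 µM single point · Schedule – dye 1 h 37 °C plus 30 min RT · Signal – Fluo-8 calcium fluorescence, excitation 470-495 nm, emission 515-575 nm · Read-out – % activation versus carbachol response · Control set – carbachol high, DMSO low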
Consider `NC(=O)CC[C@@H]1NC(=O)[C@@H]2CCCN2C(=O)c2cc([N+](=O)[O-])cc(F)c2NCCC[C@@H](C(N)=O)NC1=O`, for which the activation is 1.08%.

Take `COc1ccc(N2C(=O)c3cccc4cccc(c34)C2=O)nn1`: the activation is -0.39%.

Take `Cc1ccc2cc(CN(c3ccc(C)c(C)c3)S(C)(=O)=O)c(=O)[nH]c2c1`: the activation is 1.62%.

For `Cc1onc(-c2ccccc2)c1C(=O)NNC(=S)NC(=O)c1ccc(F)cc1`, the activation is 13.6%.

With `CC1=NN(Cc2ccccc2)C(=O)/C1=C/c1ccc(N(C)C)cc1`, the activation was -3.57%.

Turning to `CCc1c(O)cc2n(c1=O)-c1ccccc1C2(C)C`, the activation is 1.3%.

Consider `CC(=O)Nc1ccc(S(=O)(=O)Nc2ccc(-c3ccc4nnc(C)n4n3)cc2)cc1`, for which the activation is 0.58%.

For the compound `CC(C)CC(CC(C)C)=NNC(=O)c1ccc(CSc2nncn2C)cc1`, the activation is -0.24%.

As for `CCN1CCC2(CC1)N=C(c1ccc(F)cc1)C(=S)N2C(=O)c1ccc(C)cc1`, the activation was -0.33%.

Turning to `Cc1nn(C)cc1N1C(=O)c2cccc3c(N)ccc(c23)C1=O`, the activation was 23.7% (active).

For `CC(C)(c1ccccc1)c1ccc(OCCN)cc1`, the activation is 2.87%.

Take `CCN(CC)c1ccc2cc(C(N)=O)/c(=N\NC(=O)c3ccncc3)oc2c1`: the activation was 31.1% (active).

For the compound `CCOC(=O)C1(Cc2cccc(OC)c2)CCN(C(C)COC)CC1` (centres undefined), the activation is -0.77%.

As to `COc1ccc(OCCCn2cccc2/C=C2/C(=N)N3OC(C)=CC3=NC2=O)cc1`, the activation is 1.04%.

Turning to `Cc1ccc(S(=O)(=O)N2CCOCC2)cc1NC(=O)CSc1nnc(N)s1`, the activation is 0.64%.

Take `CC(C[N+](C)(C)C)OC(N)=O` (centres undefined): the activation was 0.21%.

For `CCn1c(=S)[nH]c2sc3c(c2c1=O)CCCCC3`, the activation was 0.92%.

For `CN(C)c1ccc(/C=C2\NC(=S)N(Cc3ccccc3)C2=O)cc1`, the activation is 30.3% (active).

With `CN(C)C=NC(=O)c1cccn1-c1ncc(C(F)(F)F)cc1Cl`, the activation was -0.1%.

As for `O=C(/C=C/c1cccs1)NCc1cccnc1`, the activation is 0.53%.

Turning to `O=C(O)CCn1c(SCc2cc(=O)n3ccccc3n2)nc2ccsc2c1=O`, the activation was 0.55%.

For `CCOc1cc2[nH]c(=O)n(Cc3ccc(C(=O)NCCCN4CCCC4=O)cc3)c(=O)c2cc1OCC`, the activation was -0.57%.

As to `Cc1cc(OCC(=O)NC2CCN(C)CC2)ccc1[N+](=O)[O-]`, the activation is 1.92%.

`CCOC(=O)c1c(C)oc(C)c(C(=O)OCC)c1=O`: the activation was 1.29%.
